High-throughput results: PubChem BioAssay, several laboratories
CaV13 FRET inh – Primary screen for inhibitors of IQ motif and Ca2+-dependent inactivation inhibitor domain binding in CACNA1D, Förster resonance energy transfer in living cells, … | HEK cells, CFP/YFP FRET ICDI-IQ, plate reader, 10 min; percent FRET-ratio fall versus neutral wells | inhibition, % at 12.3 µM | 0.098% of 340,000 active | AID 743397;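 active = mean replicate inhibition of at least 30% and at least 1% of replicates passing that level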;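 note: 0% = median of the neutral control wells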
SR-BI uptake up – enhances SR-BI lipid uptake from DiI-HDL. CHO ldlA[mSR-BI] cells, DiI-HDL uptake fluorescence, 3 h; 100 = double the neutral-control signal. activation, % at 12.5 µM. 0.096% of 320,000 active;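 active = mean replicate activation of at least 60% and every replicate at or above 60%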;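 note: 0% = median plate neutral-control signal and 100% = twice that signal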
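material = CHO ldlA[mSR-BI] cells | medium = Ham's F12 with 0.5% BSA, HEPES 25 mM, pH 7.4 | reagent = fluorescent DiI-HDL, 10 µg/mL final | compound dosing = single-point compound dose | incubation = 3 h, 37 °C | measured by = bottom-read fluorescence, 550/595 nm | measure = HDL uptake via cellular fluorescence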
Efflux pump inh – inhibitors of Candida antifungal efflux pumps expressed in yeast; S. cerevisiae Candida pump triplex, Nile Red efflux; inhibition, % at 10 µM; 0.44% of 330,000 active; AID 485275;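 active = plate passing quality check with inhibition over a set limit, or well fluorescence over plate mean plus 4 SD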;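 note: Nile Red retained in pooled yeast measured as flow cytometry median fluorescence; 0% = buffer negative control and 100% = Enniatin B positive control; higher means more Nile Red kept so more efflux inhibition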
SR-BI HDL uptake – blocks mouse SR-BI lipid uptake from DiI-HDL; Q61009; ldlA[mSR-BI] CHO cells, DiI-HDL uptake fluorescence, 3 h; inhibition, % at 12.5 µM; 0.96% of 320,000 active; AID 488896;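 active = mean replicate inhibition of at least 70% and a set share of replicates each scoring 70 or more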;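 note: 0% = median of neutral control wells and 100% = median of positive control wells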
Target sequence (Q61009 whole entry, looked up): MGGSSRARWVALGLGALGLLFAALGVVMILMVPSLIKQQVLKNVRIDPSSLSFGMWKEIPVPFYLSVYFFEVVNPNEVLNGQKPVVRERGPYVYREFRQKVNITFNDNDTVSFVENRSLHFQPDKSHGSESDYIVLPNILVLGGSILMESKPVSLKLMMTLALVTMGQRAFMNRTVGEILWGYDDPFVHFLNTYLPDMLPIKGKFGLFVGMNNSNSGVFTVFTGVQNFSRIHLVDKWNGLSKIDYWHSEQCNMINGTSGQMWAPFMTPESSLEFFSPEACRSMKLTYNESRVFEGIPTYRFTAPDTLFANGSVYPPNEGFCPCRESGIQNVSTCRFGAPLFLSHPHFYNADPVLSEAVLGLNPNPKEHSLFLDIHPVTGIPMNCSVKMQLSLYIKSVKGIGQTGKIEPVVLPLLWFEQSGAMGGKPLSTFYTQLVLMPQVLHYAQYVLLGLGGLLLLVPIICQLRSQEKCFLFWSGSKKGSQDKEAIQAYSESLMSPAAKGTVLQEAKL
FN deposit inh – fibronectin deposition inhibition; AID 743247; inhibition, % at 12.6 µM; AH1F fibroblasts, Alexa488-fibronectin deposition fluorescence, overnight; 0.086% of 350,000 active;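 active = mean inhibition across replicates of 30% or more, regardless of how many single replicates reach that level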;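 note: positive control wells lacked labelled fibronectin entirely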
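Measured by – fluorescence 485/525 nm · System – AH1F fibroblast monolayer, labelled fibronectin deposition · Amount – 10000 cells per well · Buffer or medium – serum-reduced DMEM (2% serum) · Doses – single dose, pinned · Also added – fluorescent fibronectin at 24 nM final · Schedule – 1 h cell attachment, overnight exposure to compound and label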
An asterisk follows results filed as active; ? = inconclusive; . = no result given; + = active, no number; ! = not active in a repeat. Sampled rows, rich in hits. Any-hit rate of the full collection: about 1.2%.

SMILES	CaV13 FRET inh	SR-BI uptake up	Efflux pump inh	SR-BI HDL uptake	FN deposit inh
Cc1nn(C)cc1NC(=O)c1cc2nc(-c3ccco3)cc(C(F)(F)F)n2n1	-21	-40	0	40	-6
C/C(=N/NC(=O)c1ccncc1)c1ccc(NC(=O)c2ccccc2)cc1	-4	-9	0	9	6
CCOc1ccc(NC(=O)CN(C)C(=O)c2ccccc2OCCOc2ccccc2)cc1OCC	-2	-82	0	82*	-6
CC(C)NC(=O)N(C)C[C@H]1Oc2c(N)cccc2C(=O)N(C)C[C@H]1C	.	.	.	.	-9
C/C(=N\NC(=O)COc1ccccc1[N+](=O)[O-])c1cccc(NC(=O)c2ccncc2)c1	-3	-81	1	81*	6
COc1ccc(COc2cc(-c3cccc(OC)c3)nc3ccc(NC(=O)c4ccccc4)cc23)cc1	10	-72	0	?	-3
Cc1cc(C)c(C)c(S(=O)(=O)N2CCC(C(=O)NNC(=O)c3ccccc3O)CC2)c1C	-6	-119	0	119*	10
Cn1nc(C(F)(F)F)c2cc(C(=O)Nc3ccc(Cl)cc3)sc21	-1	-83	0	83*	.
O=C(Nc1cccc(NC(=O)c2cccc(F)c2)n1)c1cccc(F)c1	-5	-87	0	87*	1
O=C(C1=NN(c2ccccc2)C2C(=O)N(c3ccccc3)C(=O)C12)c1ccccc1 (configuration not stated)	+	6	0	-6	-1
CCc1ccc(N2C(=O)c3cc(N4CCOCC4)c([N+](=O)[O-])cc3C2=O)cc1	.	.	0	.	.
COCCCNC(=O)c1ccc(Cn2c(=O)c3ccccc3n(CC(=O)NCCc3ccc(OC)c(OC)c3)c2=O)cc1	-17	-81	0	81*	-3
Cc1nc2ccccc2n1CCc1nc2c3ccccc3nc(SCC#N)n2n1	.	.	0	.	.
COc1ccc(CC(=O)Nc2cc(S(=O)(=O)N3CCCCC3)ccc2C)cc1	-6	3	.	-3	7
Cc1ccc(N(CC(=O)NC2CCCCC2)C(=O)Cn2nnc(-c3ccc(C)o3)n2)cc1	5	28	0	-28	-4
COc1cc(/C=C2\SC(=Nc3ccccc3)N(CCc3c[nH]c4ccccc34)C2=O)ccc1OC(C)C(=O)O (configuration not stated)	-10	-23	0	23	-1
COc1cc2c(cc1NC(=O)C1CCCO1)oc1ccccc12 (configuration not stated)	-8	-76	0	76*	.
C[C@H](CO)N1C[C@H](C)[C@H](CN(C)Cc2ccccc2)OCCCC[C@H](C)Oc2ccc(NC(=O)Nc3ccc(C(F)(F)F)cc3)cc2C1=O	.	.	.	.	3
Cc1cc(C)c(S(=O)(=O)/N=C2/C=C(Sc3ncn[nH]3)C(=O)c3ccccc32)cc1C	-5	27	0	-27	39*
COC(=O)c1cc(C(=O)OC)cc(-n2c(C)cc(C(=O)CC#N)c2C)c1	.	-76	0	76*	.
COC(=O)CCCC1=CC2=CC(=O)C(C)(OC(=O)c3cccs3)C(=O)C2=CN1Cc1ccccc1 (configuration not stated)	-4	10	0	-10	-24
O=C(CSC1=NCCN1)Nc1cccc([N+](=O)[O-])c1	-3	-82	0	82*	-1
Cc1onc(-c2c(Cl)cccc2Cl)c1NC(=O)NN(C)C	-4	10	0	-10	-3
COc1ccccc1NC(=O)/C(C#N)=C/c1c(C)nn(-c2ccc(F)cc2)c1Cl	-18	-22	0	22	2
COc1ccc(C(=O)N/N=C/c2sc3ccccc3c2O)cc1	.	-120	0	120*	.
SMILES	CaV13 FRET inh	SR-BI uptake up	Efflux pump inh	SR-BI HDL uptake	FN deposit inh
Cc1ccc(C)c(N2CCN(C(=S)Nc3ccc4nc(N5CCOCC5)cc(C)c4c3)CC2)c1	-6	-87	1	87*	-3
COc1ccc(-c2cc(C(=O)N3CCCCCC3)c3ccccc3n2)cc1	-4	-75	.	75*	-8
C[C@H]1CCCCO[C@@H](CN(C)C(=O)Nc2ccccc2)[C@@H](C)CN([C@@H](C)CO)C(=O)c2cc(NS(=O)(=O)c3ccc(F)cc3)ccc2O1	.	.	.	.	-13
O=C(OCc1ccccc1)N1CCC2CC1c1cc(-c3cc4ccccc4o3)ccc12 (configuration not stated)	-6	.	.	.	.
CCS(=O)(=O)N1CCN(S(=O)(=O)c2ccc(S(=O)(=O)NC3CC3)cc2)CC1	-4	.	0	.	0
COc1cccc(/C=N/Nc2ncnc3scc(-c4ccccc4)c23)c1O	-3	-115	0	115*	3
CN1C(=O)c2cc(NC(=O)c3ccc(Cl)cc3)ccc2OC[C@@H]2O[C@H](CC(=O)O)CC[C@@H]21	.	.	.	.	14
N=c1oc2cc(O)ccc2cc1C(=O)Nc1nc2ccccc2s1	81*	31	1	-31	-4
COc1ccc2cc(C(=O)N/N=C/c3sc4ccccc4c3O)ccc2c1	-10	-96	0	96*	-10
C[C@@H]1CCCCO[C@H](CN(C)S(=O)(=O)c2cn(C)cn2)[C@H](C)CN([C@H](C)CO)C(=O)c2cc(NS(=O)(=O)c3ccccc3)ccc2O1	.	.	.	.	-10
Cc1ccnc2nc(C(=O)Nc3nc4ccccc4s3)nn12	-2	11	0	-11	-3
COc1ccc(-c2ccc([C@H]3[C@@H](CO)N4C(=O)CN(C(=O)C5CCCC5)C[C@H]34)cc2)cc1	.	.	.	.	4
COc1ccc(OC)c(CN2CCN(C(=O)c3cccc(S(=O)(=O)Nc4ccccc4OC)c3)CC2)c1	-6	-77	0	77*	13
CC(C)[C@H]1C(=O)N[C@H](c2cccc(Cl)c2)CC=CC[C@@H](C)Oc2ccccc2C(=O)N1C (mixture of isomers)	.	.	.	.	-13
COc1cccc(NC(=O)N2C[C@H](O)COC[C@H]3O[C@@H](CC(=O)NC4CCC4)CC[C@@H]32)c1	.	.	.	.	13
Oc1ccc(C[C@H]2CNC(=S)N2CC2CCCN2C[C@H](Cc2ccc(O)cc2)N2C[C@H](Cc3ccccc3)N(CC3CCCCCC3)C2=S)cc1 (some centres not stated)	-3	68*	.	-68	-50
COCC#Cc1ccc([C@@H]2[C@@H](CO)N3C(=O)CN(C(=O)C4CCCC4)C[C@H]23)cc1	.	.	.	.	-6
Clc1ccc(Cn2ncc3c(NCc4ccccc4)ncnc32)c(Cl)c1	-3	.	5.5*	.	-3
CC(C)NC(=O)Nc1ccc2c(c1)C(=O)N([C@H](C)CO)C[C@H](C)[C@H](CN(C)S(=O)(=O)c1cn(C)cn1)OCCCC[C@H](C)O2	.	.	.	.	-7
CCOC(=O)c1sc(NC(=O)Nc2ccc(Cl)cc2)cc1C	-4	-76	0	76*	-3
CC(=O)N(C)C[C@H]1Oc2ccc(NC(=O)NC(C)C)cc2CC(=O)N(C)C[C@H]1C	.	.	.	.	-7
COc1cc(NC(=O)c2ccco2)c(OC)cc1NC(=O)c1cc(OC)c(OC)c(OC)c1	.	-79	0	79*	5
C[C@@H]1CN([C@@H](C)CO)S(=O)(=O)c2ccc(-c3ccc(F)cc3)cc2O[C@H]1CN(C)S(C)(=O)=O	.	.	.	.	4
CCOCCn1c(=NC(=O)/C=C/c2ccccc2Cl)sc2cc(NC(C)=O)ccc21	-3	-71	0	71*	-2
COc1ccc(-c2c/c(=N\c3nc(-c4ccccc4)c(C)s3)c3ccccc3o2)cc1O	-5	-80	0	80*	.
